ChEMBL document CHEMBL1821586, “Identification and biological activities of new taccalonolide microtubule stabilizers” (J Med Chem, 2011)
Calls of active or inactive are those of the source. The calls are words filed in the database; no cut-off is given here.

What was measured:
[1] = tested on: HeLa; experiment: Antiproliferative activity against human HeLa cells after 48 hrs by SRB assay; type: functional, cell-based
Summary of the method: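 HeLa cells grown in BME with 10% FBS and 50 µg/ml gentamicin, drug-treated 48 h, proliferation read by SRB assay.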

[2] = Antitumor activity against mouse 16/C cells allografted in mouse B6C3F1 assessed as gross log cell killing at 56 mg/kg, iv administered on days 1,4,6 and day 8 or 9 relative to control; type: functional
Summary of the method: (§1)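 Mammary 16/C tumor fragments implanted bilaterally s.c. in female B6C3F1 mice on day 0, 5 mice/group. Taccalonolides in 50% DMSO:50% Cremophor stock, diluted with sterile water, given i.v. in 0.2 ml on days 1, 4, 6, plus one dose 2–3 days later (A, N) or further doses days 8, 9, 11 (E). Tumor mass = length × width²/2, measured 2–3 times weekly. Gross log cell kill = (T-C)/3.32 × Td, with T-C the days to 1000 mg.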

[3] = Antitumor activity against mouse 16/C cells allografted in mouse B6C3F1 assessed as decrease in tumor mass at 40 mg/kg, iv administered on days 1,4,6 and day 8 or 9 relative to control; type: functional
Summary of the method: (§2)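 Female B6C3F1 mice (mean 19.3 ± 1.0 g) carried bilateral s.c. Mammary 16/C tumor fragments implanted day 0, 5 mice/group. […] All were given IV in 0.2 ml. Tumor mass = L×W²/2, measured 2–3 times weekly. %T/C = treated/control median mass, zeros included, taken when control tumors reach ~700–1200 mg.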

[4] = Antitumor activity against mouse 16/C cells allografted in mouse B6C3F1 assessed as decrease in tumor mass at 56 mg/kg, iv administered on days 1,4,6 and day 8 or 9 relative to control; type: functional; summary of the method: as §2
[5] = tested on: HeLa; experiment: Cell cycle arrest in human HeLa cells assessed as accumulation of cells at G2/M phase at 3.5 uM after 18 hrs by flow cytometric analysis; type: functional, cell-based
Summary of the method: (§3)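 DNA stained with propidium iodide (Krishan's reagent); DNA content measured by flow cytometry and plotted as PI intensity vs events.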

[6] = Antitumor activity against mouse 16/C cells allografted in mouse B6C3F1 assessed as delay in tumor growth at 56 mg/kg, iv administered on days 1,4,6 and day 8 or 9 relative to control; type: functional
Summary of the method: (§4)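 Mammary 16/C fragments implanted s.c. bilaterally in female B6C3F1 mice on day 0, 5 mice/group, IV dosing in 0.2 ml. Tumors measured 2–3 times weekly. T-C = median days for treated vs control tumors to reach 1000 mg. Gross log cell kill = (T-C)/3.32×Td, with Td the doubling time from a log-linear fit of control tumor growth.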

[7] = Antitumor activity against mouse 16/C cells allografted in mouse B6C3F1 assessed as gross log cell killing at 40 mg/kg, iv administered on days 1,4,6 and day 8 or 9 relative to control; type: functional; summary of the method: as §1
[8] = tested on: HeLa; experiment: Induction of interphase microtubule bundling in human HeLa cells at 3.5 uM after 18 hrs by indirect immunofluorescence analysis; type: cell-based
[9] = tested on: HeLa; experiment: Inhibition of beta tubulin in human HeLa cells assessed asultiple abnormal mitotic spindle formation at 3.5 uM after 18 hrs by immunofluorescence analysis; type: cell-based
[10] = tested on: Mus musculus; experiment: Toxicity in B6C3F1 mouse allografted with mouse 16/C cells assessed as mean body weight loss at 56 mg/kg, iv administered on days 1,4,6 and day 8 or 9 (reference value: -2.2%); type: organism-based; parameters: dose 56 mg/kg, route intravenous; conditions: in vivo
[11] = Toxicity in B6C3F1 mouse allografted with mouse 16/C cells assessed as lethality at 56 mg/kg, iv; type: organism-based; parameters: dose 56 mg/kg, route intravenous; conditions: in vivo, read-out: Activity
[12] = tested on: Mus musculus; experiment: Toxicity in B6C3F1 mouse allografted with mouse 16/C cells assessed as mean body weight loss at 40 mg/kg, iv administered on days 1,4,6 and day 8 or 9 (reference value: -2.2%); type: organism-based; parameters: dose 40 mg/kg, route intravenous; conditions: in vivo
[13] = Antitumor activity against mouse 16/C cells allografted in mouse B6C3F1 assessed as delay in tumor growth at 40 mg/kg, iv administered on days 1,4,6 and day 8 or 9 relative to control; type: functional; summary of the method: as §4
[14] = tested on: Mus musculus; experiment: Toxicity in B6C3F1 mouse allografted with mouse 16/C cells assessed as mean body weight loss at 36 mg/kg, iv administered on days 1,4,6 and day 8 or 9 (reference value: -2.2%); type: organism-based; parameters: dose 36 mg/kg, route intravenous; conditions: in vivo
[15] = Antitumor activity against mouse 16/C cells allografted in mouse B6C3F1 assessed as gross log cell killing at 20 mg/kg, iv administered on days 1,4,6 and day 8 or 9 relative to control; type: functional; summary of the method: as §1
[16] = tested on: Mus musculus; experiment: Toxicity in B6C3F1 mouse allografted with mouse 16/C cells assessed as mean body weight loss at 20 mg/kg, iv administered on days 1,4,6 and day 8 or 9 (reference value: -2.2%); type: organism-based; parameters: dose 20 mg/kg, route intravenous; conditions: in vivo
[17] = Antitumor activity against mouse 16/C cells allografted in mouse B6C3F1 assessed as decrease in tumor mass at 20 mg/kg, iv administered on days 1,4,6 and day 8 or 9 relative to control; type: functional; summary of the method: as §2
[18] = Antitumor activity against mouse 16/C cells allografted in mouse B6C3F1 assessed as delay in tumor growth at 36 mg/kg, iv administered on days 1,4,6 and day 8 or 9 relative to control; type: functional; summary of the method: as §4
[19] = tested on: HeLa; experiment: Induction of interphase microtubule bundling in human HeLa cells at 1.3 uM after 18 hrs by indirect immunofluorescence; type: cell-based
[20] = tested on: HeLa; experiment: Cell cycle arrest in human HeLa cells assessed as accumulation of cells at G2/M phase at 1.3 uM after 18 hrs by flow cytometric analysis; type: functional, cell-based; summary of the method: as §3
[21] = Toxicity in B6C3F1 mouse allografted with mouse 16/C cells assessed as lethality at 20 mg/kg, iv administered on days 1,4,6 and day 8 or 9 measured after 12 days relative to control; type: organism-based; parameters: dose 20 mg/kg, route intravenous; conditions: in vivo, read-out: Activity
Summary of the method: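 Female B6C3F1 mice, 5 per group, bore bilateral s.c. Mammary 16/C fragments. Taccalonolides in DMSO:Cremophor diluted with water were given i.v. on days 1, 4, 6 plus a later dose (A, N) or days 8, 9, 11 (E). Mice were weighed and observed daily, and lethality was recorded per group.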

[22] = Antitumor activity against mouse 16/C cells allografted in mouse B6C3F1 assessed as delay in tumor growth at 20 mg/kg, iv administered on days 1,4,6 and day 8 or 9 relative to control; type: functional; summary of the method: as §4
[23] = Antitumor activity against mouse 16/C cells allografted in mouse B6C3F1 assessed as decrease in tumor mass at 36 mg/kg, iv administered on days 1,4,6 and day 8 or 9 relative to control; type: functional; summary of the method: as §2
[24] = Antitumor activity against mouse 16/C cells allografted in mouse B6C3F1 assessed as gross log cell killing at 36 mg/kg, iv administered on days 1,4,6 and day 8 or 9 relative to control; type: functional; summary of the method: as §1
[25] = tested on: HeLa; experiment: Inhibition of beta tubulin in human HeLa cells assessed asultiple abnormal mitotic spindle formation at 1.3 uM after 18 hrs by immunofluorescence analysis; type: cell-based

## CC(=O)O[C@@H]1[C@H]2[C@H]3[C@H]([C@H](OC(C)=O)[C@H](OC(C)=O)[C@]2(C)[C@@H]2[C@@H]1[C@]1(C)C(=C[C@H]2C)OC(=O)[C@@]1(C)O)[C@]1(C)[C@H](C[C@@H]2O[C@@H]2[C@@H]1OC(C)=O)C(=O)[C@@H]3O [TACCALONOLIDE A]
[1]
  IC50: 594 nM
[2]
  LCK: 4
[3]
  T/C: 24%
[4]
  T/C: 0%
[5]
  Activity: Active
[6]
  Time: 16 days
[7]
  LCK: 1
[8]
  Activity: Active
[9]
  inhibition: Active
[10]
  Activity: -16.7%
[11]
  mortality: 20%
[12]
  Activity: -6.3%
[13]
  Time: 4 days

## CC(=O)O[C@H]1C[C@H]2[C@H]([C@@H]3[C@@H](O)[C@@H]4[C@H]([C@H](C)C=C5OC(=O)[C@@](C)(O)[C@@]54C)[C@]31C)[C@@H](O)C(=O)[C@H]1C[C@@H]3O[C@@H]3[C@H](OC(C)=O)[C@@]12C [TACCALONOLIDE N]
[14]
  Activity: -8.2%
[1]
  IC50: 247 nM
[15]
  LCK: 0.25
[16]
  Activity: -2.1%
[17]
  T/C: 43%
[18]
  Time: 5 days
[19]
  Activity: Active
[20]
  Activity: Active
[21]
  mortality at 288 h: 0%
[22]
  Time: 1 days
[23]
  T/C: 0%
[24]
  LCK: 1.25
[25]
  inhibition: Active
